Tests used:
Jack bean urease = Jack bean urease (Canavalia ensiformis, UniProt P07374); experiment: Urease inhibitory assay; format: biochemical; details: urea 25 mM, pH 7.4, 37°C, triplicate
In short: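 Enzyme solution (2 mg/mL stock) was mixed with urea and test compound at various concentrations in 100 mM sodium phosphate, pH 7.4, then incubated 30 min at 37°C. An aliquot was taken into phenol–nitroprusside and alkaline hypochlorite–NaOH reagents and incubated a further 30 min at 37°C, and A625 was read. % inhibition was calculated against the solvent-plus-enzyme control, and IC50 was fitted. Run in triplicate with a hydroxyurea standard.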

[1] = no reference given; cited from earlier work

Chain of Jack bean urease (P07374 whole entry, looked up): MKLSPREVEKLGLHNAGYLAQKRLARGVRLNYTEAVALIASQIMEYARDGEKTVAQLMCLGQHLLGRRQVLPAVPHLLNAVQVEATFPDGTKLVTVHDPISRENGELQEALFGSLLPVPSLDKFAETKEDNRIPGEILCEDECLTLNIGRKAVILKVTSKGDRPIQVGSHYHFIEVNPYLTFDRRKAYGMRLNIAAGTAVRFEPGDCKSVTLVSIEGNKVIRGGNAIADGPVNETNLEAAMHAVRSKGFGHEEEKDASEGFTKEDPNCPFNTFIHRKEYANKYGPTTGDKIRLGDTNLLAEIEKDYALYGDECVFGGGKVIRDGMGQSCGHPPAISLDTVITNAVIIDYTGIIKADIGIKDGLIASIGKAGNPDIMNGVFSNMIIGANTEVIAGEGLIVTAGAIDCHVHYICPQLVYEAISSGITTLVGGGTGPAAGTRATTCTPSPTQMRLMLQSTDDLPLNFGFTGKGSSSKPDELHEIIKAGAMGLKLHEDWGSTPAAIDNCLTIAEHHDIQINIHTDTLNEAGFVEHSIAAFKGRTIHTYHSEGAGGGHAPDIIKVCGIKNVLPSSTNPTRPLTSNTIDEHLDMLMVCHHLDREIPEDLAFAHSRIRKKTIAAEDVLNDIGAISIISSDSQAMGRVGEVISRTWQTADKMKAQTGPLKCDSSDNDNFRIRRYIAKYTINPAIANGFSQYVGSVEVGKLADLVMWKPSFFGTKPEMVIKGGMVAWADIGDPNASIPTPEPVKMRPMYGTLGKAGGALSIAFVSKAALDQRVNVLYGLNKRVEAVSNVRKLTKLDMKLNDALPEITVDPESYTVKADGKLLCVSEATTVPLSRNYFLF

IC50 (Jack bean urease) | Structure (SMILES) | pKa [1]
100 µM | NC(=O)NO [hydroxyurea] | 
 | COC(=O)CC(C)=O [methyl acetoacetate] | 11.0
